Test results as given in ChEMBL document CHEMBL2010675, “Discovery of GS-9451: an acid inhibitor of the hepatitis C virus NS3/4A protease” (Bioorg Med Chem Lett, 2012).
Values after ≈ are worked out from the molar mass of the structure shown.

How the values were obtained:
[1] = tested on: Hepatitis C virus; experiment: Inhibition of Hepatitis C virus genotype 1b NS3/4A protease; parameters: species or system Hepatitis C virus subtype 1b
[2] = tested on: Hepatitis C virus; experiment: Antiviral activity against Hepatitis C virus genotype 1b infected in human Huh cells by luciferase reporter gene based replicon assay; type: functional, organism-based, Hepacivirus hominis
Summary of the method: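 EC50 from a cell-based assay in Huh-luc cells carrying a subgenomic HCV genotype 1b replicon, with luciferase reporter read-out.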

[3] = Thermodynamic solubility of the compound at pH 7.3; type: physicochemical; conditions: buffer, read-out: Therm_solubility
[4] = Thermodynamic solubility of the compound at pH 2.2; type: physicochemical; conditions: buffer; for solubility thermodynamic: read-out: Therm_solubility
[5] = Permeability from apical to basolateral side in human Caco2 cells; type: ADME, cell-based; conditions: Caco-2, read-out: permeability
[6] = Permeability from basolateral to apical side in human Caco2 cells; type: ADME, cell-based; conditions: Caco-2, read-out: permeability

| IC50 [1] [nM] | EC50 [2] [nM] | solubility thermodynamic [3] [µM] | Therm_solubility [4] | Papp A→B [5] [×10⁻⁶ cm/s] | Papp B→A [6] [×10⁻⁶ cm/s] | solubility thermodynamic [4] [µM] | SMILES |
| --- | --- | --- | --- | --- | --- | --- | --- |
| 1.4 | 9 | 72 (≈ 58.4 µg/mL) | Insoluble(BLD) | 7.3 | 25 | – | CC[C@@H]1C[C@]1(NC(=O)[C@@H]1C[C@@H](Oc2cc(-c3csc(NC(C)C)n3)nc3c(Cl)c(OC)ccc23)CN1C(=O)[C@@H](NC(=O)O[C@@H]1C[C@@H]2C[C@@H]2C1)C(C)(C)C)C(=O)O |
| 2.6 | 5 | 57 (≈ 48.3 µg/mL) | – | 4.5 | 18 | 20 (≈ 16.9 µg/mL) | CC[C@@H]1C[C@]1(NC(=O)[C@@H]1C[C@@H](Oc2cc(-c3csc(NC(C)C)n3)nc3c(Cl)c(OC)ccc23)CN1C(=O)[C@@H](NC(=O)O[C@H]1C[C@@H]2[C@H](C1)C2(F)F)C(C)(C)C)C(=O)O |
| 5 | 115 | 9 (≈ 7.63 µg/mL) | – | 6.8 | 49 | < 6 | CC[C@@H]1C[C@]1(NC(=O)[C@@H]1C[C@@H](Oc2cc(-c3csc(NC(C)C)n3)nc3c(Cl)c(OC)ccc23)CN1C(=O)[C@@H](NC(=O)O[C@@H]1C[C@@H]2[C@H](C1)C2(F)F)C(C)(C)C)C(=O)O |
